# Reference: PubChem BioAssay AID504382 (The Scripps Research Institute Molecular Screening Center, 2011)
# Hit rate of the full screen: of about 2,500 compounds, about 460 (18%) were called active. A selection follows. A number with no mark means an inactive call.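 Rule for the calls: active = mean activation above a cutoff of low control average plus 3 SD from the earlier screen (cut at about 12% in these data); inactive = the rest.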
# Assay: IANBD-channel fluorescence artefacts in buffer – biochemical, artefact control for cardiac RTF calcium sensitizer project, confirmation (AID 504382)
# Conditions: IANBD fluorescence interference counterscreen, EC20 Ca2+, at 7.2 µM, hits give high values, scaled: EC20 calcium 0, EC100 calcium 100
# In short: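 Also added: EC20 calcium, 0.472 mM; dosing: single nominal 7.2 µM compound dose, 0.7% DMSO final; timing: 15 min, 25 °C; detection: fluorescence intensity, excitation 480 nm, emission 540 nm; replicates: each compound tested in triplicate wells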
row,SMILES,fluorescence artifact activation
1,COCCCN(C(=O)c1cccnc1SC)c1c(N)n(Cc2ccccc2)c(=O)[nH]c1=O,15.1% (active)
2,COc1ccc(/C=c2\s/c(=C/C(=O)c3ccc(C)cc3)[nH]c2=O)c(OC)c1,0.16%
3,COc1ccccc1/C=C/C=C1\Oc2c(ccc(O)c2CN(C)C)C1=O,5.64%
4,O=C(CSc1nnc(COc2ccccc2)o1)N1CCN(c2ccccc2)CC1,12% (active)
5,c1ccc(-c2nc(-c3ccco3)n3ccccc23)cc1,0.05%
6,C#Cc1ccc([C@@H]2C=C(C(=O)OCC=C)O[C@H](OCCCCO)C2)cc1,0.21%
7,COc1cccc2c1C(=O)c1c(O)c3c(c(O)c1C2=O)C[C@](O)(C(C)=O)C[C@H]3O[C@@H]1C[C@@H](N)[C@@H](O)[C@@H](C)O1,-0.05%
8,CCCCN(Cc1ccccc1)S(=O)(=O)c1ccc2c(c1)n(C)c(=O)c(=O)n2C,0.08%
9,N#CC1=C(N)OC2=C(CC/C2=C\c2ccccc2)C1c1ccccc1 (centres undefined),1.94%
10,Cc1c(O)ccc(/C(Cc2ccc3ccccc3n2)=N\N)c1O,-0.02%
11,Cc1cc(S(=O)(=O)Cc2noc(-c3c(C)noc3C)n2)c(C)cc1Cl,-0.02%
12,N#CC(C(=O)NCc1ccccc1)c1nc2ccccc2nc1N1CCCC1 (centres undefined),-0.08%
13,CSc1nc2ccccc2n1CC(=O)Nc1c(C)cccc1C,2.26%
14,CCOC(=O)C1(Cc2cccc(OC)c2)CCN(Cc2ccon2)CC1,1.14%
15,COc1ccccc1NS(=O)(=O)c1cc(NC(=O)c2cc3ccccc3oc2=O)ccc1C,16.8% (active)
16,CCOC(=O)c1c(NC(=O)COC(=O)Cc2ccccc2[N+](=O)[O-])sc(C(=O)N(C)C)c1C,-0.03%
17,O=C([O-])c1ccccc1-[n+]1c(-c2ccccc2)cc(-c2ccccc2)cc1-c1ccccc1,0%
18,Cc1cc(-c2ccccc2C(=O)NC2CCCCC2)on1,0.27%
19,CCC[C@@H](CN1CCC[C@H]1CN1C(N)=NC[C@@H]1Cc1ccccc1)N1C[C@@H](Cc2ccccc2)N(CCCC2CCCC2)C1=N,7.46%
20,O/C(=C\c1nc2ccccc2[nH]1)c1cccs1,0%
21,CCn1c(Cc2ccccc2)nnc1SCC(=O)OC(C)C,0.3%
22,Cc1c(CN2CCCC(C)C2)c(O)n(CCO)c(=O)c1C#N (centres undefined),1.74%

row,SMILES,fluorescence artifact activation
1,CCO[C@@H]1OC(C(=O)O)=C[C@H](c2coc3ccccc3c2=O)[C@H]1CCCO,1.71%
2,CN(C)c1ccc(/C=C/c2nc3ccccc3c(=O)n2-c2ccc(C(=O)O)cc2)cc1,0.13%
3,COC(=O)c1cc(NC(=O)c2ccccc2)c(=O)oc1C/C=N\OCc1ccc(Cl)cc1Cl,0.01%
4,CC[n+]1ccc(/C=C/c2c[nH]c3ccccc23)cc1,59.8% (active)
5,COc1cc(N2CCCC2)c(OC)cc1/C=C1/NC(=S)NC1=O,16.7% (active)
6,NC(=O)c1ccc(NC(=O)COC(=O)c2c3c(nc4ccccc24)/C(=C\c2ccc4c(c2)OCO4)CCC3)cc1,0.16%
7,Cc1ccccc1-n1c(SCc2c(C)noc2C)nnc1-c1cccnc1,0.05%
8,CN(/N=C/c1ccc(O)cc1O)c1ncc(C(F)(F)F)cc1Cl,0.11%
9,CCCCNC(=O)Nc1nnc(-c2ccccc2)o1,0.13%
10,N#C/C(=C/c1ccc(N2CCOCC2)o1)C(=O)N1CCOCC1,0.41%
11,CN(C)c1ccc(/C=C(/C(=O)c2ccc(Cl)cc2Cl)n2cncn2)cc1,-0.05%
12,COc1cccc(/C=N/Nc2nnc(C)n2N)c1O,0.12%
13,COC(=O)[C@H](Cc1ccccc1)NC(=O)Nc1ccc(OC)cc1,0.02%
14,CCN(CC)c1ccc2cc(-c3nnc(-c4ccccc4)o3)c(=O)oc2c1,43.7% (active)
15,CCn1c(C(C)NC(C)=O)nc2ccccc21 (centres undefined),2.7%
16,N#C/C(=C/c1ccc(N2CCCCCC2)o1)c1ccc(Cl)cc1,12.3% (active)
17,C=CCNc1nnc(SCC(=O)N2CCC(C(N)=O)CC2)s1,2.23%
18,O=c1[nH]ncc2c3ccccc3n(Cc3cccc(Cl)c3)c12,-0.06%
19,CCCCCCc1cc2cc(-c3nnc(-c4ccccc4)o3)c(=O)oc2cc1O,0.03%
20,CN1CCCc2cc3c(C(F)(F)F)cc(=O)oc3nc21,1.21%
21,CCOc1ccc(NC(=O)c2cccc(OC(=S)N3CCOCC3)c2)cc1,0%
22,CCCS(=O)(=O)N1CCC(C(=O)NCCCN2CCC(Cc3ccccc3)CC2)CC1,0.05%

row,SMILES,fluorescence artifact activation
1,CS(=O)(=O)Nc1nc2n(n1)C(c1ccccc1)C=C(c1ccc(Br)cc1)N2 (centres undefined),13% (active)
2,COc1cccc(F)c1C(=O)NC(=O)Nc1ccc2nc(C)oc2c1,42.8% (active)
3,CC(C(=O)NNS(=O)(=O)c1cccc(C(F)(F)F)c1)n1nnc(N2CCOCC2)n1 (centres undefined),0.4%
4,COC(=O)C1=C(C(=O)c2ccc(C)cc2)C(c2ccc(OC)c(OC)c2)n2nnnc2N1 (centres undefined),0%
5,Cc1ccccc1NS(=O)(=O)c1ccc(OCC(=O)N2CCCCC2)cc1,-0.04%
6,O=C1NCCCCC1NS(=O)(=O)c1cccc(C(F)(F)F)c1 (centres undefined),0.33%
7,O=C(O)c1ccc(NC(=S)NC(=O)c2ccc(-c3ccccc3)cc2)cc1,9.94%
8,N#C/C(=C(/O)COC(=O)COc1ccc(Cl)cc1)c1nc2ccccc2[nH]1,0%
9,COc1ccc2nc3ccccc3[n+]([O-])c2c1,2.24%
10,O=c1[nH][nH]c(C(F)(F)F)c1C=Nc1cccc(Cl)c1,1.19%
11,CC1(C)c2ccccc2N2CC(=O)N(CC(N)=O)C21C (centres undefined),20.9% (active)
12,Cc1ccc(-c2nc(N)n(C(=O)c3cccnc3)n2)cc1,57.1% (active)
13,O=C(COc1ccccc1Cl)N1CCN(c2ccccn2)CC1,0.24%
14,CC(=O)Nc1ccc(Nc2c3c4c(cccc4n(C)c2=O)C(=O)c2ccccc2-3)cc1,5.51%
15,S=C(Nc1cc(Cl)ccc1Oc1ccccc1)N1CCN(c2ccccn2)CC1,23.1% (active)
16,CCNC(=O)NNC(=O)C1CC(c2cccs2)=NO1 (centres undefined),0%
17,Cc1cc2cc(C=C(C#N)C#N)c(Cl)nc2cc1C,-0.03%
18,S=c1[nH]nc(-c2ccc(Cl)cc2)n1-c1ccc2c(c1)OCCO2,31.8% (active)
19,CCN1C(=O)/C(=C/c2ccc(N3CCCC3)cc2)NC1=S,0.26%
20,O=C(C1=NN(c2ccccc2)C2C(=O)N(c3ccc(Cl)cc3)C(=O)C12)c1ccccc1 (centres undefined),-0.02%
